Test results from publication PMC2225610 (The Journal of General Physiology, 1999).
Entries after “also recorded” stand apart in the source; their conditions may differ. Where two headings read alike, the source gives them in different places. Each block holds one molecule with its values, some of them ahead of it.

Experiments:
[1] = target: T1, type 1 InsP3 receptor (cerebellar membranes) (Canis lupus familiaris, UniProt A0A8I3NKB2); details: ref Kaftan et al., 1997; cited from earlier work
[2] = tested on: intracellular Ca; details: 100 μM; ref Wakui et al., 1989; Petersen et al., 1991; cited from earlier work
[3] = target: T1, type 1 InsP3 receptor (cerebellar membranes); assay: InsP3 binding to cerebellar microsomes; design: species or system canine
Procedure, shortened: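 Canine cerebellar microsomes prepared with protease inhibitors. Membranes added, incubated 8 min at 0° or 22°C, then pelleted at 40,000 g for 10 min for scintillation counting. Nonspecific binding measured with 40–160 μM unlabeled InsP3. Two-site Scatchard fit; 3–5 repeats, separate preparations.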

[4] = target: T2, type 1 InsP3-gated Ca channel (Canis lupus familiaris, UniProt A0A8I3NKB2); details: cited from earlier work
[5] = tested on: cerebellar Purkinje cells; details: flash photolysis; ref Khodakhah and Ogden, 1995; cited from earlier work
[6] = target: T2, type 1 InsP3-gated Ca channel; assay: InsP3-gated channel activity in planar lipid bilayer; format: biochemical, canine
Procedure, shortened: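 Canine cerebellar microsomes fused into PE:PS (3:1) bilayers in decane. Cytosolic side: 500 μM Na-ATP, 500 μM EGTA, 110 mM Tris, 250 mM HEPES, pH 7.35, with CaCl2 to set free Ca, verified by BTC fluorescence. Luminal side: 53 mM Ba(OH)2 as carrier, 250 mM HEPES. InsP3 added to start activity. Held at 0 mV; filtered 1 kHz, digitized 5 kHz; open-time histograms compiled.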

[7] = target: InsP3-gated Ca channel tetrameric complex; assay: Mathematical model of the tetrameric InsP3-gated channel complex; details: read-out: Model dissociation constant, InsP3 low affinity site (J); 22°C
Procedure, shortened: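 Tetramer model: each subunit has a medium-affinity InsP3 site, a low-affinity InsP3 site and a Ca site, giving 125 states. Assumes mass-action binding, diffusion-limited on-rates and identical subunits, solved at equilibrium. Low-affinity occupancy defines the active state, with open/closed transitions. Unknown parameters found by quasi-Newton iterative fitting to single-channel open probability and Ca-dependent binding data at 22°C; open-time histograms add constraints.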

T2 sequence (A0A8I3NKB2 1-2757): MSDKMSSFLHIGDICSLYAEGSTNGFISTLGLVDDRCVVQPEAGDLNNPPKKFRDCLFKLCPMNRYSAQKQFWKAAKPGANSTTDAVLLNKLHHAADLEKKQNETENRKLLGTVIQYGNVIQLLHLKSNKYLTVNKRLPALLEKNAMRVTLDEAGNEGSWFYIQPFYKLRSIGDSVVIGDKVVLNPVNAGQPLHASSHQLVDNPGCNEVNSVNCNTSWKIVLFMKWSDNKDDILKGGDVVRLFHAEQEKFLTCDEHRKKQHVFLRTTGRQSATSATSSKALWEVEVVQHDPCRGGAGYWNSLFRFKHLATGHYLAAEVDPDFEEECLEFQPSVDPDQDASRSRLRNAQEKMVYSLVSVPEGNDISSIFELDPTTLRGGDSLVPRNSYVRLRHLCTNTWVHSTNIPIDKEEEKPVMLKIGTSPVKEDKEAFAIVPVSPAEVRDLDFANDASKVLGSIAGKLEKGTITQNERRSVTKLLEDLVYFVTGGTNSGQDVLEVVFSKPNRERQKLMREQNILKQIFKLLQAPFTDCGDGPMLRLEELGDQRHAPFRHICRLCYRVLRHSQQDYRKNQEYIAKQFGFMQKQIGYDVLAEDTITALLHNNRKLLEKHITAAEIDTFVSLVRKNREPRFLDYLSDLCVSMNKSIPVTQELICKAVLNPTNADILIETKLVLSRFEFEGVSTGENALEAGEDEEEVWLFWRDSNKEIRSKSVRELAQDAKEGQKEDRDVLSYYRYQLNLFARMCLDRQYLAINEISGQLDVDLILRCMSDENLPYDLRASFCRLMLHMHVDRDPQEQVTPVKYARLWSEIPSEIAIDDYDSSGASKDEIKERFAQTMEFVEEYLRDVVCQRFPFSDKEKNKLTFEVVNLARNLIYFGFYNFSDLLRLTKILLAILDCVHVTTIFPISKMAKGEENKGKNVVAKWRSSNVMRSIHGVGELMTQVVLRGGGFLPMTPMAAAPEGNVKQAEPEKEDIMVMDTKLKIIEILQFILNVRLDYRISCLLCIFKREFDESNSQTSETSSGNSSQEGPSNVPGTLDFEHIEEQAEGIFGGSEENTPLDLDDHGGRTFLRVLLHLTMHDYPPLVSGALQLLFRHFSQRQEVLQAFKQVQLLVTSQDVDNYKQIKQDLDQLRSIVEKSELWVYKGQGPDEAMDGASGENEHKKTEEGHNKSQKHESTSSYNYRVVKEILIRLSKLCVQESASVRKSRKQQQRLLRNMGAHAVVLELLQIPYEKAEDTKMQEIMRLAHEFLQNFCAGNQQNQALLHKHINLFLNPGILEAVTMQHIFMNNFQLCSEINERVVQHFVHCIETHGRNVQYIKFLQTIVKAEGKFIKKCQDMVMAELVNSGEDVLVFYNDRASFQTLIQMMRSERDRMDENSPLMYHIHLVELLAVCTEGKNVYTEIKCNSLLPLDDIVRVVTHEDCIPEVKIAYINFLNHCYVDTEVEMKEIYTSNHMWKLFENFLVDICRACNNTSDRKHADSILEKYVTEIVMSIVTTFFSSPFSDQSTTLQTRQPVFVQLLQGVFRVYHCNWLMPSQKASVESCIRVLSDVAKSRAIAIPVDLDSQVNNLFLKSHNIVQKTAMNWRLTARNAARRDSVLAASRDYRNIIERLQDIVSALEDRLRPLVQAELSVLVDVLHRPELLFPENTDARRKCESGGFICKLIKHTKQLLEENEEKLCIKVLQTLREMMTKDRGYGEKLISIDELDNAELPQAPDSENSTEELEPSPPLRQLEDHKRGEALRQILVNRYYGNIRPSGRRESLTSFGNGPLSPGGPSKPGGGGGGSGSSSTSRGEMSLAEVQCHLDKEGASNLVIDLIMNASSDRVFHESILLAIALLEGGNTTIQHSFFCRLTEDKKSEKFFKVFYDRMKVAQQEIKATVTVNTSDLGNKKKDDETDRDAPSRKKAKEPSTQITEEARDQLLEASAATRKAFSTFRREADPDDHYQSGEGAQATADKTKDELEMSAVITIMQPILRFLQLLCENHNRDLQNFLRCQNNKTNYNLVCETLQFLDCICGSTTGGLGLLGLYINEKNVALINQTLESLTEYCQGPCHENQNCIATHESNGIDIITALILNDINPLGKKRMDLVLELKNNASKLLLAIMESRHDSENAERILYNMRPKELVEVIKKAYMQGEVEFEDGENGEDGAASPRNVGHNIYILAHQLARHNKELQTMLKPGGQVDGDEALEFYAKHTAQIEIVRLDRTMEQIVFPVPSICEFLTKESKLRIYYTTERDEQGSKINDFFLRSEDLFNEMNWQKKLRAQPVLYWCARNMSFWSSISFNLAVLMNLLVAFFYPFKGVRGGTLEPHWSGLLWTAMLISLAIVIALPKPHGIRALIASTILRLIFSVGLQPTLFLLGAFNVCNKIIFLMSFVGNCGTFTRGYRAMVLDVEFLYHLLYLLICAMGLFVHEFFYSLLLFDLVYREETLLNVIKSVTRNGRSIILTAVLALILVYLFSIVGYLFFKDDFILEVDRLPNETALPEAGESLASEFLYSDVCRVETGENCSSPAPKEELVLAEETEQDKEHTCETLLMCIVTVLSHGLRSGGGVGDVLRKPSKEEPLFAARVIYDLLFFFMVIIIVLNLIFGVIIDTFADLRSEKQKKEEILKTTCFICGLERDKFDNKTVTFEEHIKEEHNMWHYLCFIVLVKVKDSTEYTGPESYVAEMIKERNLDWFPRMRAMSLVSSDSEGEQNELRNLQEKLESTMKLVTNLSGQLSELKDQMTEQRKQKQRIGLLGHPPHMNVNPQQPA

Structure (SMILES): O=P(O)(O)OC1[C@H](O)[C@H](OP(=O)(O)O)C(OP(=O)(O)O)[C@H](OP(=O)(O)O)[C@H]1O (stereo partly shown) [1,3,4,5-InsP4]
Specificity of low affinity site for 1,4,5-InsP3 versus 1,3,4,5-InsP4 [1]: low level of specificity

Structure (SMILES): O=P(O)(S)O[C@@H]1[C@@H](O)[C@H](OP(O)(O)=S)[C@@H](OP(O)(O)=S)[C@H](O)[C@@H]1O (stereo partly shown) [InsPS3]
Effect on intracellular Ca [2]: sustained elevation of intracellular Ca

Hill coefficient of Ca-dependent inhibition of InsP3 binding ([3]; 0°C): 1.5
Ca-dependent increase in Kd of InsP3 binding ([3]; 0°C, Ca 0.0004 to 10 μM, medium affinity site): ~3.5 fold
Decrease of InsP3 binding by Ca ([3]; 0°C, Ca increased from 0 to 100 μM, 10 nM InsP3): 66%
Hill coefficient of Ca-dependent inhibition of InsP3 binding ([3]; 22°C): 2.8
Reduction of InsP3 binding by Ca ([3]; 22°C, 170 nM InsP3, Ca 0.1 to 10 μM): 55%
Structure (SMILES): [Ca+2] [Ca, calcium]
Effect of Ca on maximal number of InsP3 binding sites ([3]; 0° and 22°C): did not influence the maximal number of binding sites; also recorded: no evidence for an effect
Inhibition of channel activity by Ca ([4]; 5 μM Ca, 2 μM InsP3, ref Bezprozvanny et al., 1991): near complete inhibition

Structure (SMILES): O=C(O)CN(CCOCCOCCN(CC(=O)O)CC(=O)O)CC(=O)O [EGTA]
Reversal of Ca-dependent inhibition of InsP3 binding by Ca chelation ([3]; EGTA added after Ca): fully reversible; also recorded: completely reversed; also recorded: completely reversible

Channel open time constant, fast component ([6]; 0.01 μM Ca, 2 μM InsP3): 1.8 ms
Channel open time constant, slow component ([6]; 0.01 μM Ca, 2 μM InsP3): 9.3 ms
Channel open time constant, fast component ([6]; 0.1 μM Ca): 0.6 ms
Channel open time constant, slow component ([6]; 0.1 μM Ca): 4.7 ms
Q10 of temperature-dependent change in InsP3 binding affinity ([3]; 0° vs 22°C, cerebellar membranes): 2.3
Difference between medium and low affinity site dissociation constants ([3]; 22°C (0.3 vs ∼10 μM)): 30 ×
Difference in dissociation constants between medium and low affinity sites ([3]; 37°C (1 vs. 10 μM), predicted): 10 fold
Kd ([3]; read-out: Kd for InsP3 binding at high Ca, 22°C, 50 μM free Ca): 1.78 µM
Kd ([3]; read-out: Kd of InsP3 binding, medium affinity site, 22°C): 0.312 µM
Kd [7]: 10 µM
Structure (SMILES): O=P(O)(O)O[C@@H]1[C@H](O)[C@H](O)[C@@H](OP(=O)(O)O)[C@H](OP(=O)(O)O)[C@H]1O [InsP3, inositol 1,4,5-trisphosphate]
Intracellular InsP3 needed to induce Ca release [5]: at least 9 μM
Effect of high InsP3 on Ca-dependent inhibition of channel activity ([4]; 180 μM InsP3, ref Kaftan et al., 1997): overcame the Ca-dependent inhibition of channel activity
Hill coefficient from single channel activity determinations ([4]; ref Watras et al., 1991): 1.0
Effect on intracellular Ca [2]: sustained elevation of intracellular Ca

Structure (SMILES): [Ba+2] [barium]
Effect on Ca-dependent inhibition of InsP3 binding ([3]; 100 μM free barium, data not shown): did not alter
